Compounds with a hit are over-represented: about 3.3% of the library has one in this group of screens.
HTRA1 inhibitor = HTRA1 (human) protease inhibition | Q92743 | recombinant HTRA1, FP-rhodamine activity-based probe, fluorescence polarization | inhibition, % at 5.96 µM | 340,000 compounds, 0.5% hits | AID 504803; in the data active means inhibition above about 36%
SIAE primary = blocks human sialic acid acetylesterase; Q9HAT2; SIAE FP-Rh probe binding, fluorescence polarization; inhibition, % at 9.66 µM; 370,000 compounds, 0.69% hits;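 active means inhibition above a cutoff: mean of compounds within the control limits plus 3 SD of those, cut at about 17% in these data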
rCAG RNA binder = molecules binding r(CAG) RNA repeats. r(CAG) RNA repeat, TO-PRO-1 dye displacement fluorescence. inhibition, % at 3 µM. 370,000 compounds, 1.3% hits. AID 651821;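 active means inhibition above the plate cutoff, the mean of all test compounds on that plate plus 3 SD, cut at about 35% in these data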;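 further: higher means more dye released from RNA so lower well fluorescence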
mABHD4 FP = ABHD4 (mouse) inhibition, primary FP screen. AID 720543. 370,000 compounds, 0.54% hits. purified mABHD4, FP-Rh probe fluorescence polarization. inhibition, % at 8.92 µM;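 active means inhibition exceeding the mean over every tested compound plus 3 SD, cut at about 30% in these data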
Target sequence (Q8VD66 whole entry, looked up): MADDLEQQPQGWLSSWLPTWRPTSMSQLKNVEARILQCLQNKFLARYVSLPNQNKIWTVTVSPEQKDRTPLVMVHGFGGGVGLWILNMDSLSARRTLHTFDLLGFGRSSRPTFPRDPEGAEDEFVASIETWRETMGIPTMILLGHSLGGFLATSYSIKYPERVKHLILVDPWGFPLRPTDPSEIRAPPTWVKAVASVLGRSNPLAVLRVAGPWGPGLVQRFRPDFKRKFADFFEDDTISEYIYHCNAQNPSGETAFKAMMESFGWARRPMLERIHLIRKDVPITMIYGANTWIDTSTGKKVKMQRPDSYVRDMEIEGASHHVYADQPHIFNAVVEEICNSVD
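assay system = mABHD4 protein | compound dosing = single nominal dose of 8.92 µM, 0.89% DMSO final | read-out basis = percent inhibition of probe binding, normalized to plate controls | schedule = Enzyme–compound pre-incubation 45 min, then probe 60 min, both 25 °C | detection = fluorescence polarization, excitation 525 nm, emission 598 nm, BODIPY TMR filters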
PRMT1 inh = blocks human protein arginine methyltransferase 1 | Q99873 | recombinant PRMT1, activity-based probe fluorescence polarization | inhibition, % at 2.79 µM | 370,000 compounds, 1.3% hits | AID 652257;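 active means inhibition above about 21% made by adding two undisclosed values, limit read from the data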
Target sequence (Q99873 whole entry, looked up): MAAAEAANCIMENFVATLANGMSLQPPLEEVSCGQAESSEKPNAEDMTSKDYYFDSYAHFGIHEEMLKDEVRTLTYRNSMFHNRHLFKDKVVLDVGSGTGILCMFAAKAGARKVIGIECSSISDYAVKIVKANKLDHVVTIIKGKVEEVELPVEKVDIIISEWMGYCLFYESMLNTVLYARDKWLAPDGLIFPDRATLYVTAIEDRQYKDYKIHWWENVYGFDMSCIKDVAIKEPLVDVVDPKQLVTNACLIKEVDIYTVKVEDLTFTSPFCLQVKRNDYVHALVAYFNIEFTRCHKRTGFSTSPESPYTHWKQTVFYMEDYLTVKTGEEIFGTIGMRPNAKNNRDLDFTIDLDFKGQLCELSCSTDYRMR
PRMT1 confirm = PRMT1 (human) inhibition, FP confirmation; shares compounds with PRMT1 inh; recombinant His-PRMT1, activity-based probe fluorescence polarization; inhibition, % at 2.79 µM; 3,300 compounds, 42% hits; AID 687036;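 active means mean inhibition across replicates above the hit cutoff derived for the earlier primary screen, cut at about 22% in these data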
Numbers stand for hits.

How did O=C(NCSc1ccccc1)c1ccccc1 do in these assays?
HTRA1 inhibitor: inactive; SIAE primary: inactive; rCAG RNA binder: inactive; mABHD4 FP: inactive; PRMT1 inh: inactive

How did CC(=Nc1ccc(C)cc1C)c1sc2ccccc2c1O do in these assays?
HTRA1 inhibitor: inactive; SIAE primary: inactive; rCAG RNA binder: inactive; mABHD4 FP: inactive; PRMT1 inh: 27; PRMT1 confirm: inactive

Results for O=C(O)CN1C(=O)C2C3CC(C2C1=O)C1C(c2ccccc2)c2sc(=O)[nH]c2SC31 (stereo not drawn) ?
HTRA1 inhibitor: inactive; SIAE primary: inactive; rCAG RNA binder: inactive; mABHD4 FP: inactive; PRMT1 inh: 29; PRMT1 confirm: 29

Results for Cc1cc(NS(=O)(=O)c2ccc(NC(=O)/C=C/c3ccc(C)o3)cc2)nc(C)n1 ?
HTRA1 inhibitor: inactive; SIAE primary: inactive; rCAG RNA binder: inactive; mABHD4 FP: inactive; PRMT1 inh: 55; PRMT1 confirm: 54

Results for COc1ccccc1C(=O)N/C(=C\c1cn(S(=O)(=O)N(C)C)c2ccccc12)C(=O)NCCCN1CCOCC1 ?
HTRA1 inhibitor: inactive; SIAE primary: inactive; rCAG RNA binder: inactive; mABHD4 FP: inactive; PRMT1 inh: inactive

What do the screens show for `O=C(N/C(=C\c1ccco1)C(=O)N1CCOCC1)c1ccccc1Cl`?
HTRA1 inhibitor: inactive; SIAE primary: inactive; rCAG RNA binder: inactive; mABHD4 FP: inactive; PRMT1 inh: 29.4; PRMT1 confirm: inactive

What do the screens show for `COC(=O)Nc1ccc(SCC(=O)c2ccccc2)cc1`?
HTRA1 inhibitor: inactive; SIAE primary: inactive; rCAG RNA binder: inactive; mABHD4 FP: inactive; PRMT1 inh: 26; PRMT1 confirm: inactive

Results for Cc1c(C(=O)NCc2ccc3c(c2)OCO3)sc2nc(-c3ccc(F)cc3)cn12 ?
HTRA1 inhibitor: inactive; SIAE primary: inactive; rCAG RNA binder: inactive; mABHD4 FP: inactive; PRMT1 inh: 29; PRMT1 confirm: inactive

What do the screens show for `COC(=O)[C@@]12C[C@@H](CC(=O)NCc3cccs3)C(=O)N(Cc3ccc4c(c3)OCO4)C1=CCC(C)(C)C2`?
SIAE primary: inactive; rCAG RNA binder: inactive; mABHD4 FP: inactive; PRMT1 inh: inactive

How did CSC1=N/C(=C\c2ccc(C)o2)C(=O)S1 do in these assays?
HTRA1 inhibitor: inactive; SIAE primary: inactive; rCAG RNA binder: inactive; mABHD4 FP: inactive; PRMT1 inh: 31.2; PRMT1 confirm: inactive

What do the screens show for `O=C(NN1C(=O)C2C3C=CC(O3)C2C1=O)c1cccc(O)c1` (stereo not drawn)?
HTRA1 inhibitor: inactive; SIAE primary: inactive; rCAG RNA binder: inactive; mABHD4 FP: inactive; PRMT1 inh: 54; PRMT1 confirm: inactive

What do the screens show for `Cc1ccc(-c2n[nH]c(=S)n2/N=C/c2cccs2)cc1`?
HTRA1 inhibitor: inactive; SIAE primary: inactive; rCAG RNA binder: inactive; mABHD4 FP: inactive; PRMT1 inh: 32; PRMT1 confirm: inactive

What do the screens show for `N#CCC[C@@H]1CC[C@]2(CCCN(C(=O)c3ccc4ccccc4n3)C2)O1`?
SIAE primary: inactive; rCAG RNA binder: inactive; mABHD4 FP: inactive; PRMT1 inh: inactive

Results for Nc1ccccc1-c1nnc(SCC(=O)Nc2ccccc2OC(F)F)[nH]c1=O ?
HTRA1 inhibitor: inactive; SIAE primary: inactive; rCAG RNA binder: inactive; mABHD4 FP: inactive; PRMT1 inh: inactive

Results for CCc1ccc(NC(=O)CSc2nc3ccsc3c(=O)n2CCC(=O)O)cc1 ?
HTRA1 inhibitor: inactive; SIAE primary: inactive; rCAG RNA binder: inactive; mABHD4 FP: inactive; PRMT1 inh: inactive

What do the screens show for `COc1ccc(NC(=O)C2CC(=O)n3cnnc3S2)cc1` (stereo not drawn)?
HTRA1 inhibitor: inactive; SIAE primary: inactive; rCAG RNA binder: inactive; mABHD4 FP: inactive; PRMT1 inh: 74.2; PRMT1 confirm: 79.5

Results for COc1cc(/C=N/Nc2ccc([N+](=O)[O-])cc2S(=O)(=O)N2CCOCC2)cc(OC)c1OC ?
HTRA1 inhibitor: inactive; SIAE primary: inactive; rCAG RNA binder: inactive; mABHD4 FP: inactive; PRMT1 inh: inactive

How did CCOc1ccc(CN2CCNC(=O)C2CC(=O)NCCc2ccccn2)cc1 (stereo not drawn) do in these assays?
HTRA1 inhibitor: inactive; SIAE primary: inactive; rCAG RNA binder: inactive; mABHD4 FP: inactive; PRMT1 inh: inactive

Results for Cc1ccc(/C=C/C(=O)Nc2ccc([N+](=O)[O-])cc2)o1 ?
HTRA1 inhibitor: inactive; SIAE primary: inactive; rCAG RNA binder: inactive; mABHD4 FP: inactive; PRMT1 inh: 42; PRMT1 confirm: inactive

Results for CC(Sc1nc2ccccc2s1)C(=O)N(C)Cc1ccccc1 (stereo not drawn) ?
HTRA1 inhibitor: inactive; SIAE primary: inactive; rCAG RNA binder: inactive; mABHD4 FP: inactive; PRMT1 inh: inactive

Results for CC(=O)Nc1cccc(NC(=O)CCCC2CCCCC2)c1 ?
HTRA1 inhibitor: inactive; SIAE primary: inactive; rCAG RNA binder: inactive; mABHD4 FP: inactive; PRMT1 inh: inactive

How did Cc1cccn2c(=O)c3cc(C#N)c(=NC(=O)c4ccncc4)n(CCCOC(C)C)c3nc12 do in these assays?
HTRA1 inhibitor: inactive; SIAE primary: inactive; rCAG RNA binder: inactive; mABHD4 FP: inactive; PRMT1 inh: 26; PRMT1 confirm: inactive

How did CCC(C)(C)NC(=O)c1cc(S(=O)(=O)N2CCc3ccccc32)cn1C do in these assays?
HTRA1 inhibitor: inactive; SIAE primary: inactive; rCAG RNA binder: inactive; mABHD4 FP: inactive; PRMT1 inh: 26.3; PRMT1 confirm: inactive

Results for O=C1N=C(N2C=CC(=C3C=CNC=C3)C=C2)/C(=C/N=NC(=O)c2ccccc2O)S1 ?
HTRA1 inhibitor: inactive; SIAE primary: inactive; rCAG RNA binder: inactive; mABHD4 FP: inactive; PRMT1 inh: 39; PRMT1 confirm: 23

What do the screens show for `Cc1ccc(SCC(=O)N=C2NC(=O)CS2)cc1`?
HTRA1 inhibitor: inactive; SIAE primary: inactive; rCAG RNA binder: inactive; mABHD4 FP: inactive; PRMT1 inh: 52.2; PRMT1 confirm: inactive

Results for Cc1nc2ccc(S(=O)(=O)NC(CC(C)C)C(=O)O)cc2s1 (stereo not drawn) ?
HTRA1 inhibitor: inactive; SIAE primary: inactive; rCAG RNA binder: inactive; mABHD4 FP: inactive; PRMT1 inh: 35.0; PRMT1 confirm: inactive

Results for O=C(CS(=O)(=O)c1ccccc1)Nc1ccc(S(=O)(=O)Nc2ncccn2)cc1 ?
HTRA1 inhibitor: inactive; SIAE primary: inactive; rCAG RNA binder: inactive; mABHD4 FP: inactive; PRMT1 inh: inactive

How did S=c1[nH]c2ccc(Cc3ccc4[nH]c(=S)[nH]c4c3)cc2[nH]1 do in these assays?
HTRA1 inhibitor: inactive; SIAE primary: inactive; rCAG RNA binder: inactive; mABHD4 FP: inactive; PRMT1 inh: 30.2; PRMT1 confirm: inactive

What do the screens show for `Nc1ccc(-c2cc(-c3ccc(N)cc3)nc(-c3ccccc3)n2)cc1`?
HTRA1 inhibitor: inactive; SIAE primary: inactive; rCAG RNA binder: inactive; mABHD4 FP: inactive; PRMT1 inh: inactive

What do the screens show for `Cc1c(C(=O)Nc2ccc(S(=O)(=O)Nc3ncccn3)cc2)oc2ccc(Cl)cc12`?
HTRA1 inhibitor: inactive; SIAE primary: inactive; rCAG RNA binder: inactive; mABHD4 FP: inactive; PRMT1 inh: inactive
